Measurements collected from several papers.
Lines come from different studies, so protocols differ.
Target: Casein kinase I isoform gamma-3 (CSNK1G3, Homo sapiens, UniProt Q9Y6M4)

CC1CCCN1c1nccc(-c2cnn3ncccc23)n1 (centres unmarked) — remaining binding (binding; 1 µM): 100%
O=C(c1ccc(Nc2ncc(Cl)c(-c3cc4ccccc4s3)n2)cc1)N1CCC(N2CCCC2)CC1 — remaining binding (binding, competition with immobilised ligand; 1 µM): 100%
C[C@@H]1CCN(c2nccc(-c3cnn4ncccc34)n2)C1 — remaining binding (binding; 1 µM): 65%
CNC(=O)[C@@H]1CC[C@@H](n2c(-c3ccc4cnccc4c3)nc3ccc(C(=O)NCc4cccc(C(N)=O)c4)cc32)C1 — remaining binding (binding, competition with immobilised ligand; 1 µM): 100%
O=C(NCc1ncc(C(F)(F)F)cc1Cl)c1ccc2c(c1)C1(CCS(=O)(=O)CC1)[C@H](C1CC1)N2S(=O)(=O)c1ccc(F)cc1 — remaining binding (cell-free assay, competition with immobilised ligand; 1 µM): 100%
c1cncc(-c2cccc(Nc3nccc(NC4CCCCC4)n3)c2)c1 — remaining binding (binding, competition with immobilised ligand; 10 µM): 100%
O=C(c1ccc(Nc2ncc(Cl)c(-c3ccc(Cl)s3)n2)cc1)N1CCC(N2CCCC2)CC1 — remaining binding (binding, competition with immobilised ligand; 1 µM): 100%
N[C@H]1CCN(c2nccc(-c3cnn4ncccc34)n2)C1 — remaining binding (binding; 1 µM): 100%
O=C(NCC1CCOCC1)c1n[nH]cc1NC(=O)c1c(F)cccc1F — remaining binding (binding, competition with immobilised ligand; 1 µM): 78%
O=C(NCCCN1CCOCC1)c1ccc(Nc2nccc(-c3cc4ccccc4s3)n2)cc1 — remaining binding (binding, competition with immobilised ligand; 1 µM): 88%
CCOCCn1cc(C(=O)Nc2ccc(-n3nc(-c4cccnc4)cc3C(F)(F)F)cn2)ccc1=O — remaining binding (cell-free assay, competition with immobilised ligand; 1 µM): 100%
Cc1cnn2ncc(-c3ccnc(N(C)C)n3)c2c1 — remaining binding (binding; 1 µM): 82%
O=C(O)[C@H]1[C@H](Cn2nnc3ccccc3c2=O)CC[C@@H]1C(=O)c1ccc(OCCC2CCOCC2)cc1 — remaining binding (cell-free assay, competition with immobilised ligand; 1 µM): 100%
c1cnn2ncc(-c3ccnc(N4CCC45COC5)n3)c2c1 — remaining binding (binding; 1 µM): 100%
Cc1c(C(=O)O)cc(-c2ccc(C3CCNCC3)cc2)c2ccc(-c3ccc(C(F)(F)F)cc3)cc12 — remaining binding (cell-free assay, competition with immobilised ligand; 1 µM): 100%
Nc1ncc2c(n1)-c1c([nH]c3ccc(C#CC4CC4)cc13)CCCC2 — remaining binding (binding, competition with immobilised ligand; 1 µM): 93%
CN(C)CC#Cc1ccc(OCCCc2sc(N3CCc4cccc(C(=O)Nc5nc6ccccc6s5)c4C3)nc2C(=O)O)c(F)c1 — remaining binding (cell-free assay, competition with immobilised ligand; 1 µM): 100%
COc1ncc2cc3ccccc3nc2c1C#N — remaining binding (cell-free assay, competition with immobilised ligand; 5 µM): 96%
CN(CCCC(F)(F)F)c1nccc(-c2cnn3ncccc23)n1 — remaining binding (binding; 1 µM): 100%
O=C1NC(c2ccccn2)Sc2ccccc21 (centres unmarked) — remaining binding (cell-free assay, competition with immobilised ligand; 1 µM): 100%
